Source: ChEMBL document CHEMBL1134280, “Discovery and biological evaluation of a new family of potent inhibitors of the dual specificity protein phosphatase Cdc25” (J Med Chem, 2001)

Experiments:
[1] = target: T1, M-phase inducer phosphatase 2 (Homo sapiens, UniProt P30305); experiment: Inhibitory activity against recombinant human cell division cycle 25B
T1 sequence (P30305 whole entry): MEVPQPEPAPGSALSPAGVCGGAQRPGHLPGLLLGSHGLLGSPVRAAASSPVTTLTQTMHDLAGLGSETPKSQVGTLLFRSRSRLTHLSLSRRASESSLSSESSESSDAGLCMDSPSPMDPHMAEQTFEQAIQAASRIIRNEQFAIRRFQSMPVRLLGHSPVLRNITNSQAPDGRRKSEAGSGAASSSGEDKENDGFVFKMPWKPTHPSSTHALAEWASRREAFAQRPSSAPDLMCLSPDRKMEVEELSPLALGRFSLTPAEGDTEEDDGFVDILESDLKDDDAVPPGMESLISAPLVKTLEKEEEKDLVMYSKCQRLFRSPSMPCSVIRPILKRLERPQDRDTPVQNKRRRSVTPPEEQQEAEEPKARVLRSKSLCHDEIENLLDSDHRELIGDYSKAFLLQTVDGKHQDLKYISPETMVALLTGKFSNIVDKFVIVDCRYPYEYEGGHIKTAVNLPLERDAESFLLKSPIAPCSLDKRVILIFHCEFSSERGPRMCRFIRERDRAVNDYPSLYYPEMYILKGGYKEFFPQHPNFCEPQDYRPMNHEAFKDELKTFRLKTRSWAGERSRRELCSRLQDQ
Outline: (§1)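 GST-fusion enzyme (Cdc25B₂, VHR) or human recombinant PTP1B, with O-methyl fluorescein phosphate as substrate in a miniaturized microtiter format. IC50 values were taken from concentration–response data.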

[2] = target: T2, Tyrosine-protein phosphatase non-receptor type 1 (Homo sapiens, UniProt P18031); experiment: Inhibitory Activity against Recombinant Human PTP1
T2 sequence (P18031 whole entry): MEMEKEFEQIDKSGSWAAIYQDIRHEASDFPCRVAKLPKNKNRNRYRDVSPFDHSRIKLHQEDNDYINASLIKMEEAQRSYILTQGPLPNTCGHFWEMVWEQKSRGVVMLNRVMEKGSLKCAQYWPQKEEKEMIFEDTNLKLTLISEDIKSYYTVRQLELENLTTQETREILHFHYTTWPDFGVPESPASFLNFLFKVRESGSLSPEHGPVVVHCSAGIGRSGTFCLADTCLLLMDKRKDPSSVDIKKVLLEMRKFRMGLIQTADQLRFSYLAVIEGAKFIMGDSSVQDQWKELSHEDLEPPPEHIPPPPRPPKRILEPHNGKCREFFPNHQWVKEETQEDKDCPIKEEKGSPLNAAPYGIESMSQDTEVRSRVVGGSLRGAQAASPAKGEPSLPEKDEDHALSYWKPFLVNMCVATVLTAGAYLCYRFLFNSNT
Outline: as §1, with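 “format. After 60 min at ambient temperature, product fluorescence was read (excitation 485/20, emission 530/30).” for “format.”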

[3] = target: Dual specificity protein phosphatase 3 (Homo sapiens, UniProt P51452); experiment: Inhibitory Activity against Recombinant Human VHR
Outline: as §1, with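 “format. After 60 min at ambient temperature, product fluorescence was read (excitation 485/20, emission 530/30).” for “format.”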

Dual specificity protein phosphatase 3, sequence (P51452 whole entry): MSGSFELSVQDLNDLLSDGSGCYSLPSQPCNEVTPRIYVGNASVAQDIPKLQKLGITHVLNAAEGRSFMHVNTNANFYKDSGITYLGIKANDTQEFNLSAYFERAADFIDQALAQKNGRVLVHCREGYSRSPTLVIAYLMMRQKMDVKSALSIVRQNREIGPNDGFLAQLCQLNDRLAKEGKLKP

Compound	IC50 [1] [µM]	IC50 [2] [µM]	IC50 [3] [µM]
O=C1C(Cl)=C(Cl)C(=O)c2ncncc21	4.8	> 10	> 10
CCCCCCOc1ccc(NC2=C(Cl)C(=O)c3cccnc3C2=O)cc1	0.93	> 10	> 10
O=C1C(Cl)=C(NCCN2CCOCC2)C(=O)c2cnccc21	0.59	> 10	> 10
O=C1C(Cl)=C(NCCc2c[nH]c3ccccc23)C(=O)c2ncccc21	5.1	> 10	> 10
O=C1C(Cl)=C(Cl)C(=O)c2cnccc21	1.5	> 10	> 10
COC(=O)c1nc(-c2ccc3c(n2)C(=O)C(=N)C(OC)=C3O)c(N)c(-c2ccc(OC)c(OC)c2O)c1C	0.37	8.7	5.1
O=C1C(Cl)=C(Cl)C(=O)c2ncccc21	4.6	> 10	> 10
O=C1/C(=N\C(Cc2c[nH]c3ccccc23)C(=O)O)C(Cl)=C(O)c2cccnc21 (centres undefined)	16	> 10	> 10
O=C1C(Cl)=C(NCCN2CCOCC2)C(=O)c2ncccc21		> 100	4
O=C1C=CC(=O)c2ncccc21	3	> 10	> 10
O=C1C(Cl)=C(N2CCN(CCOCCO)CC2)C(=O)c2ncccc21	0.9	> 10	> 10
O=C1C(Cl)=C(Cl)C(=O)c2cnncc21	8.9	> 10	> 10

Further molecules by falling IC50 [1], results first:

IC50 [1] [µM]	IC50 [2] [µM]	IC50 [3] [µM]	Compound
0.82	> 10	> 10	O=C1C(NCCN2CCOCC2)=C(Cl)C(=O)c2ncccc21
0.67	> 10	> 10	CC(/N=C1\C=C(O)c2ncccc2C1=O)C(O)c1ccccc1 (centres undefined)
0.64	8	8.5	O=C1/C(=N/CCc2cc(Br)c(O)c(Br)c2)C=C(O)c2cccnc21
0.51	> 100	16	CC(/N=C1\C=C(O)c2cccnc2C1=O)C(O)c1ccccc1 (centres undefined)
0.45	> 100	17	COc1cc(CC/N=C2\C=C(O)c3cccnc3C2=O)ccc1O
0.43	9.8	1.1	O=C1C(Cl)=C(NCCN2CCOCC2)C(=O)c2cnncc21
0.3			O=C1C(Cl)=C(NC2CCc3ccccc32)C(=O)c2ncccc21 (centres undefined)
